A short description of series [1]: Cytotoxicity against human HepG2 cells assessed as cell viability at 30 uM incubated for 2 hrs by MTT assay relative to control. The series is classed as cell-based. Particulars: read-out: Activity. The essentials: (§1)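 HepG2 human hepatoma cells; viability read by MTT assay, with 0.1% DMSO as vehicle control. Viability given as % of control, mean ± SEM (n = 3); p < 0.05 taken as significant.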
Background: Formazan colour is commonly taken as a measure of viable cells.

Series [2] concerns the target T1, Amine oxidase [flavin-containing] B (Homo sapiens, UniProt P27338).
T1 sequence (P27338 whole entry): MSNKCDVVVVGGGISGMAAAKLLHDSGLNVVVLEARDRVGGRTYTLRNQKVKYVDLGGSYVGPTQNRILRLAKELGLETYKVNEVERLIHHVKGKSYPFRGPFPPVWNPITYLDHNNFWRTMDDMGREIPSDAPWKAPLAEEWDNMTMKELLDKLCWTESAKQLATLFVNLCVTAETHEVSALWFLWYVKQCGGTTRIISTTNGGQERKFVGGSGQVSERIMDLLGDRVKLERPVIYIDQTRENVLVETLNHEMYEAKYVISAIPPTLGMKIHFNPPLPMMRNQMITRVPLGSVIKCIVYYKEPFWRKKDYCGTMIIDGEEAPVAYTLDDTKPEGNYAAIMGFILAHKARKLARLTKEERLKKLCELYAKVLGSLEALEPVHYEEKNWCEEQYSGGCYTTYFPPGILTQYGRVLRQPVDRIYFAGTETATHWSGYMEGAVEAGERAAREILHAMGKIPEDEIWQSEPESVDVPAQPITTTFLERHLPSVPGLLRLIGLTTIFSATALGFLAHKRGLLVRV
The series can be described thus: Inhibition of recombinant human MAO-B expressed in baculovirus infected BTI insect cells using p-tyramine as substrate incubated for 30 mins by Amplex red reagent based fluorescence analysis. Type of series: cell-based.

Series [3] in a line: Cytotoxicity against human HepG2 cells assessed as cell viability at 15 uM incubated for 2 hrs by MTT assay relative to control. Particulars: read-out: Activity. The series is classed as cell-based. The method, boiled down:
as §1

Series [4] can be described thus: Cytotoxicity against human HepG2 cells assessed as cell viability at 7.5 uM incubated for 2 hrs by MTT assay relative to control. Type of series: cell-based. The conditions noted are these: read-out: Activity. The method, boiled down: as §1
The target in series [5] is T2, Amine oxidase [flavin-containing] A (Homo sapiens, UniProt P21397).
T2 sequence (P21397 whole entry): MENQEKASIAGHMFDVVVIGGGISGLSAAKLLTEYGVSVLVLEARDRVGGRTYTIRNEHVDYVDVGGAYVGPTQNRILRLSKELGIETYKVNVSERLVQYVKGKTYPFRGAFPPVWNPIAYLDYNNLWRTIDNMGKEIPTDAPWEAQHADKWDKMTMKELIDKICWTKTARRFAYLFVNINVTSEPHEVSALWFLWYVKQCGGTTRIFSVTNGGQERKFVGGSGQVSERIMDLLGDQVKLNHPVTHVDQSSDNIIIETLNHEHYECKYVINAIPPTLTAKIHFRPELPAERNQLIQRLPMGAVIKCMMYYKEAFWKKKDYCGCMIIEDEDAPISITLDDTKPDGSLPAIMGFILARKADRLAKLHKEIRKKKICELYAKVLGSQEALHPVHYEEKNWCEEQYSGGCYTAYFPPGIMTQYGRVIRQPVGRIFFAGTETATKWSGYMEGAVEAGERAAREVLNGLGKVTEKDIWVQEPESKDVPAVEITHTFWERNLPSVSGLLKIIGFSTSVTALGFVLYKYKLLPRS
The series can be described thus: Inhibition of recombinant human MAO-A expressed in baculovirus infected BTI insect cells using p-tyramine as substrate incubated for 30 mins by Amplex red reagent based fluorescence analysis.

The target of series [6] is T2, Amine oxidase [flavin-containing] A. In words: Reversible inhibition of human MAO-A assessed as residual enzyme activity at 4 fold IC50 incubated for 15 mins and measured before dialysis by dialysis method relative to control. The essentials: (§2)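 Dialysed (MWCO 12 000) at 4 °C for 24 h against 100 mM potassium phosphate pH 7.4, 5% sucrose, buffer changed twice. Dialysed and undialysed mixtures assayed together; residual activity from triplicates.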

The target is the same in series [7]. In words: Reversible inhibition of human MAO-A assessed as residual enzyme activity at 4 fold IC50 incubated for 15 mins and measured 24 hrs post dialysis by dialysis method relative to control. The conditions noted are these: 24.25 h, time 1455 min. The essentials: as §2
Series [8] concerns the target T1, Amine oxidase [flavin-containing] B. In words: Reversible inhibition of human MAO-B assessed as residual enzyme activity at 4 fold IC50 incubated for 15 mins and measured 24 hrs post dialysis relative to control. The conditions noted are these: 24.25 h, time 1455 min. The method, boiled down: as §2
Series [9] can be described thus: Selectivity index, ratio of Ki for inhibition of recombinant human MAO-A to Ki for inhibition of recombinant human MAO-B using p-tyramine as substrate.
Series [10] is described as follows: Permeability of compound in PBS/EtOH buffer (70:30) at 25 ug/ml incubated for 16 hrs by UV plate reader based PAMPA-BBB. On the technique in general: PAMPA measures passive passage across an artificial lipid membrane.
For series [11], the target named is T1, Amine oxidase [flavin-containing] B. The series can be described thus: Reversible inhibition of human MAO-B assessed as residual enzyme activity at 4 fold IC50 incubated for 15 mins and measured before dialysis relative to control. The essentials: as §2

As to `COc1ccccc1C(/C=C/c1ccccc1Cl)=N/NC(=O)Cn1c(=O)oc2ccc(Cl)cc21`, the viability at 2 h, 30 µM in [1] came out at 87.4%. The Ki (in general, a dissociation constant, usually derived from enzyme kinetics or from competition with a known ligand) is 9.27 µM in [2] and 0.001 µM in series [5]. Moreover, in series [3], the viability at 2 h, 15 µM is 90.6%. Moreover, the viability at 2 h, 7.5 µM in series [4] came to 92.1%. Also, the Activity in series [6] stood at 21.91%; in [7], 93.26%; in series [8], 93.41%; in [11], 77.22%. Besides, in series [9], the Ratio Ki was 1.08 10^-4No_unit. For the same compound, in series [10], the Papp (in general, the rate of passage across a membrane or cell layer, normalised by area and donor concentration) at 16 h, 25 ug/ml stood at 14 ×10⁻⁶ cm/s.

For the compound `NCCc1ccc(O)c(O)c1` [DOPAMINE], in series [10], the Papp at 16 h, 25 ug/ml stood at 0.32 ×10⁻⁶ cm/s.

On to `NCCNC(=O)c1ccc(Cl)cn1` [LAZABEMIDE], for which, in series [1], the viability at 2 h, 30 µM is 85.6%. Further, the viability at 2 h, 15 µM in series [3] was 89.7%. Also, the viability at 2 h, 7.5 µM in [4] was found to be 92.4%. For the same compound, the inhibition constant Ki in [5] was above 250 µM. In addition, the Activity was found to be 11% in [6], 97% in series [7], 99% in [8] and 89% in [11].

Take `COc1ccccc1/C=C/C(=N\NC(=O)Cn1c(=O)oc2ccc(Cl)cc21)c1ccccc1`: in [1], the viability at 2 h, 30 µM was 87.7%. Also, the Ki in series [2] was 2.75 µM; in series [5], 0.001 µM. Further, the viability at 2 h, 15 µM in [3] turned out to be 89%. The viability at 2 h, 7.5 µM in series [4] is 91.3%. The Activity was found to be 19.55% in series [6], 92.24% in series [7], 97% in series [8] and 77.29% in series [11]. Besides, the Ratio Ki in series [9] is 7.27 10^-5No_unit. Besides, in [10], the Papp at 16 h, 25 ug/ml is 14.6 ×10⁻⁶ cm/s.

For `COc1cccc(/C=C/C(=N\NC(=O)Cn2c(=O)oc3ccccc32)c2ccccc2)c1`, the figures for the inhibitory constant (Ki) in [2] and in series [5] were 8.9 µM and 0.001 µM, respectively. The Ratio Ki in [9] is 1.12 10^-4No_unit.

Take `COc1ccccc1C1=NN(C(=O)Cn2c(=O)oc3ccccc32)C(c2ccccc2Cl)C1` (centres undefined): the inhibition constant (Ki) in series [2] stood at 1.15 µM; in [5] it was 0.013 µM. Moreover, the Ratio Ki in series [9] turned out to be 0.011.

Regarding `COc1ccc(C2=NN(C(=O)Cn3c(=O)oc4ccc(C)cc43)C(c3ccccc3)C2)cc1` (centres undefined), the Ki in series [2] worked out at 7.5 µM; in series [5], 0.8 µM. For the same compound, the Ratio Ki in series [9] was 0.107.

Take `COc1ccccc1C(/C=C/c1ccccc1Cl)=N/NC(=O)Cn1c(=O)oc2ccccc21`: the inhibitory constant (Ki) is 60 µM in [2] and 0.004 µM in series [5]. Also, the Ratio Ki in [9] is 6.66 10^-5No_unit.

For `COc1ccc(C2=NN(C(=O)Cn3c(=O)oc4ccccc43)C(c3cccc(OC)c3OC)C2)cc1` (centres undefined), the inhibition constant (Ki) worked out at 255 µM in series [2] and 0.125 µM in series [5]. The Ratio Ki in series [9] was 4.9 10^-4No_unit.

Consider `Cc1ccc(C2=NN(C(=O)Cn3c(=O)oc4ccccc43)C(c3ccccc3)C2)cc1` (centres undefined), for which the values for the Ki in series [2] and in series [5] were 5.55 µM and 0.019 µM, respectively. In addition, the Ratio Ki in series [9] amounted to 0.003.

For `COc1cccc(C2=NN(C(=O)Cn3c(=O)oc4ccc(C)cc43)C(c3ccccc3Cl)C2)c1` (centres undefined), the Ki in series [2] amounted to 24.3 µM; in series [5], 0.011 µM. For the same compound, the Ratio Ki in [9] was 4.52 10^-4No_unit.

For the compound `Cc1ccc(C2CC(c3ccccc3)=NN2C(=O)Cn2c(=O)oc3ccccc32)cc1` (centres undefined), the figures for the Ki in series [2] and in series [5] were 8.95 µM and 0.004 µM, respectively. Also, the Ratio Ki in series [9] is 0.000446.

As for `COc1ccc(C2CC(c3ccccc3)=NN2C(=O)Cn2c(=O)oc3ccc(C)cc32)cc1OC` (centres undefined), the Ki in series [2] is 41.3 µM; in [5], 0.17 µM. In [9], the Ratio Ki turned out to be 0.004.

In the case of `C[C@]12CC[C@@H]3c4ccc(O)cc4CC[C@H]3[C@@H]1CC[C@@H]2O` [ESTRADIOL], in series [10], the Papp at 16 h, 25 ug/ml came to 9.99 ×10⁻⁶ cm/s.

Consider `CCn1cc(C(=O)O)c(=O)c2cc(F)c(N3CCNC(C)C3)c(F)c21` (centres undefined) [LOMEFLOXACIN], for which the apparent permeability (Papp) at 16 h, 25 ug/ml in series [10] amounted to 0.99 ×10⁻⁶ cm/s.

Regarding `COc1ccc(C2=NN(C(=O)Cn3c(=O)oc4ccc(Cl)cc43)C(c3cccc(OC)c3OC)C2)cc1` (centres undefined), the Ki is 8000 µM in [2] and 1.55 µM in series [5]. In [9], the Ratio Ki is 1.94 10^-4No_unit.

As for `COc1ccc(C(/C=C/c2ccccc2Cl)=N/NC(=O)Cn2c(=O)oc3ccccc32)cc1`, the inhibitory constant (Ki) in [2] was found to be 35 µM; in series [5] it was 0.001 µM. In [9], the Ratio Ki was 3.43 10^-5No_unit.

Take `COc1ccccc1C(/C=C/c1ccccc1Cl)=N/NC(=O)Cn1c(=O)oc2ccc(C)cc21`: the Ki in [2] came out at 16.6 µM; in series [5] it was 0.011 µM. Moreover, in [9], the Ratio Ki is 6.65 10^-4No_unit.

The values are drawn from ChEMBL document CHEMBL4706681, “New 2-Pyrazoline and Hydrazone Derivatives as Potent and Selective Monoamine Oxidase A Inhibitors” (J Med Chem, 2021).
